# Experimental data from ChEMBL document CHEMBL1129428 (J Med Chem, 1996).
# How the values were obtained:
# [1] = test system: Rattus norvegicus; test: Compound was tested for anticonvulsant activity after Oral Administration into Rats by using MES screen test after 2h,dose 12.5 mg/kg; number of rats out of four which were protected; assay type: functional
# Summary of the method: (§1)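 Rats received the compound orally. […] Rats were tested in the MES screen at 0.25, 0.5, 1, 2 and 4 h. Each value is the number of rats protected out of 4. The test followed NINDS procedures.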
# [2] = test system: Rattus norvegicus; test: Compound was tested for anticonvulsant activity after Oral Administration into Rats by using MES screen test after 4h,dose 12.5 mg/kg; number of rats out of four which were protected; assay type: functional; summary of the method: as §1
# [3] = test system: Mus musculus; test: Anticonvulsant activity after intraperitoneal injection into mice measured in a maximal electroshock scree (MES) screen; assay type: functional
# [4] = test system: Rattus norvegicus; test: Compound was tested for anticonvulsant activity after Oral Administration into Rats by using MES screen test after 1h,dose 12.5 mg/kg; No activity was demonstarted; assay type: functional, organism-based; parameters: dose 12.5 mg/kg; summary of the method: as §1
# [5] = test system: Mus musculus; test: Compound was tested for toxicity after intraperitoneal injection into mice by using toxicity screen test after 4 hr; assay type: organism-based; conditions: in vivo, ip
# Summary of the method: (§2)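 Mice injected intraperitoneally at 30, 100 and 300 mg/kg and examined 0.5 and 4 h afterwards. Each entry is the minimum dose giving activity (MES protection, scPTZ protection, or rotorod failure for neurotoxicity) in half or more of the mice. Activity is called absent if nothing occurs at 300 mg/kg.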
# [6] = test system: Rattus norvegicus; test: Compound was tested for anticonvulsant activity after Oral Administration into Rats by using MES screen test after 0.25h,dose 12.5 mg/kg; No activity was demonstarted; assay type: functional, organism-based; parameters: dose 12.5 mg/kg; summary of the method: as §1
# [7] = test system: Rattus norvegicus; test: Compound was tested for anticonvulsant activity after Oral Administration into Rats by using MES screen test after 0.5h,dose 12.5 mg/kg; No activity was demonstarted; assay type: functional, organism-based; parameters: dose 12.5 mg/kg; summary of the method: as §1
# [8] = test system: Mus musculus; test: Anticonvulsant activity after intraperitoneal injection into mice by using scPTZ screen test after 4 hr; assay type: functional
# [9] = test system: Rattus norvegicus; test: Compound was tested for anticonvulsant activity after Oral Administration into Rats by using MES screen test after 2h,dose 12.5 mg/kg; No activity was demonstarted; assay type: functional, organism-based; parameters: dose 12.5 mg/kg; summary of the method: as §1
# [10] = test system: Rattus norvegicus; test: Compound was tested for anticonvulsant activity after Oral Administration into Rats by using MES screen test after 0.25h,dose 50 mg/kg; No activity was demonstarted; assay type: functional, organism-based; parameters: dose 50 mg/kg; summary of the method: as §1
# [11] = test system: Mus musculus; test: Anticonvulsant activity after intraperitoneal injection into mice by using MES screen test after 0.5 hr; assay type: functional
# [12] = test system: Rattus norvegicus; test: Compound was tested for anticonvulsant activity after Oral Administration into Rats by using MES screen test after 1h,dose 50 mg/kg; number of rats out of four which were protected; assay type: functional; summary of the method: as §1
# [13] = Partition coefficient (logP); assay type: physicochemical; conditions: octanol/water
# Summary of the method: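 Partition between 1-octanol and buffer at pH 7.4, with solutions prepared in 1-octanol before buffer is added. Quantified by UV, using λmax and ε values measured in 1-octanol.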
# [14] = test system: Rattus norvegicus; test: Compound was tested for anticonvulsant activity after Oral Administration into Rats by using MES screen test after 2h,dose 50 mg/kg; number of rats out of four which were protected; assay type: functional; summary of the method: as §1
# [15] = test system: Rattus norvegicus; test: Compound was tested for anticonvulsant activity after Oral Administration into Rats by using MES screen test after 0.5h,dose 50 mg/kg; number of rats out of four which were protected; assay type: functional; summary of the method: as §1
# [16] = test system: Rattus norvegicus; test: Compound was tested for anticonvulsant activity after Oral Administration into Rats by using MES screen test after 4h,dose 50 mg/kg; number of rats out of four which were protected; assay type: functional; summary of the method: as §1
# [17] = test system: Mus musculus; test: Compound was tested for anticonvulsant activity after intraperitoneal injection into mice by using scPTZ screen test after 1 hr; assay type: functional; conditions: ip
# Summary of the method: (§3)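 Quantitative intraperitoneal mouse testing in the MES, scPTZ or rotorod neurotoxicity screens at the peak time given for each compound (0.25–2 h). ED50 or TD50 reported in mg/kg with 95% CI and slope (SE).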
# [18] = test system: Rattus norvegicus; test: Compound was tested for anticonvulsant activity after Oral Administration into Rats by using MES screen test after 0.25h,dose 50 mg/kg; number of rats out of four which were protected; assay type: functional; summary of the method: as §1
# [19] = test system: Mus musculus; test: Compound was tested for anticonvulsant activity after intraperitoneal injection into mice by using MES screen test after 1 hr; assay type: functional; conditions: ip; summary of the method: as §3
# [20] = test system: Mus musculus; test: Toxicity after intraperitoneal injection into mice by using toxicity screen test after 0.5 hr; assay type: organism-based; conditions: in vivo, ip; summary of the method: as §2
# [21] = Compound was tested for toxicity after intraperitoneal injection into mice by using neurotoxicity screen test after 1 hr; assay type: organism-based; conditions: mouse, in vivo, ip; summary of the method: as §3
# [22] = test system: Rattus norvegicus; test: Compound was tested for anticonvulsant activity after Oral Administration into Rats by using MES screen test after 1h,dose 12.5 mg/kg; number of rats out of four which were protected; assay type: functional; summary of the method: as §1
# [23] = test system: Mus musculus; test: Anticonvulsant activity after intraperitoneal injection into mice by using scPTZ screen after 0.5 hr; assay type: functional
# [24] = test system: Rattus norvegicus; test: Anticonvulsant activity after oral administration into rats; assay type: functional; parameters: concentration or dose not given beside the values
# [25] = Protection index = TD50/ED50 (MES); conditions: mouse, in vivo; read-out: PI
# [26] = Protection index = TD50/ED50; assay type: ADME; conditions: read-out: PI
SMILES,Activity [1],Activity [2],Dose [3],Activity [4],Dose [5],Activity [6],Activity [7],Dose [11],Activity [12],Activity [14],Activity [15],Activity [16],ED50 [17],ED50 [19],TD50 at 1 h [21],further results
NC(=O)N/N=C\c1ccc(Oc2ccc(-c3ccccc3)cc2)cc1,3,1,300 mg/kg,No activity,300 mg/kg,No activity,No activity,,,,,,,,,Dose [8]: 300 mg/kg
NC(=O)N/N=C\c1ccc(Oc2ccncc2)cc1,,2,300 mg/kg,No activity,,No activity,No activity,,,,,,,,,Activity [9]: No activity
NC(=O)N/N=C/c1ccc(Oc2ccccc2)cc1,,,300 mg/kg,,,,,100 mg/kg,4,4,3,4,,,,Activity [10]: No activity; logP [13]: 2.66
NC(=O)N/N=C/c1ccc(Oc2ccc(F)cc2Cl)cc1,,,30 mg/kg,,300 mg/kg,,,30 mg/kg,4,4,4,4,> 68 mg/kg,13.1 mg/kg,62.5 mg/kg,Activity [18]: 4; Dose [20]: 100 mg/kg
C/C(=N/NC(N)=O)c1ccc(Oc2ccc(C)cc2)cc1,4,4,100 mg/kg,,,No activity,,30 mg/kg,,,,,18.7 mg/kg,5.62 mg/kg,57.9 mg/kg,Activity [22]: 2; Dose [23]: 30 mg/kg; Activity [24]: 1; selectivity ratio [25]: 10.3; selectivity ratio [26]: 3.09
